Source: the EternaBench riboswitch data

Tested on: MS2 coat protein
Assay: apparent Kd, MS2 coat protein; higher = weaker binding; RNA-MaP array
In short: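 Designs measured on fewer than 10 clusters were excluded from the data. The rest were RNAs transcribed from sequenced DNA templates on an Illumina sequencing chip and incubated at room temperature, with or without input ligand, with fluorescently labeled MS2 coat protein at 1.5 nM to 3 μM for 0.8–1.5 h at the lowest to 10–20 min at the highest concentrations. Apparent Kd is the median of the per-cluster binding-curve fits.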

[1] = designed as: OFF switch for flavin mononucleotide, no ligand
[2] = ligand present: flavin mononucleotide, designed as: OFF switch for flavin mononucleotide
[3] = designed as: ON switch for flavin mononucleotide, no ligand
[4] = ligand present: flavin mononucleotide, designed as: ON switch for flavin mononucleotide
[5] = designed as: OFF switch for theophylline, no ligand
[6] = ligand present: theophylline, designed as: OFF switch for theophylline
[7] = designed as: OFF switch for tryptophan, no ligand
[8] = ligand present: tryptophan, designed as: OFF switch for tryptophan
[9] = designed as: ON switch for tryptophan, no ligand
[10] = ligand present: tryptophan, designed as: ON switch for tryptophan

Row | Sequence | apparent Kd [1] [nM] | apparent Kd [2] [nM] | apparent Kd [3] [nM] | apparent Kd [4] [nM] | further results
1 | GCAUAACAUGAGGAUCACCCAUGUGAGGAUAUUCCCUCCGGCAAUUGCUCCCAAGAGGGAAGAAGGCACAGUGG | 146 | 66.1 |  |  | 
2 | AUGAACAACCAGAAGGCAACGUUGGCCCAAGUUUGAGGAUAUGGACGUGGAAGUUCGCACAUGAGGAUCACCCAUGUAGAUCAG | 14 | 12.8 |  |  | 
3 | AGACCGGCUCAGGAUAUGUACAGGACAUACUCAACAGAAGGGAGUACAUGAGGAUCACCCAUGUCUGGGUAGAU | 488 | 371 |  |  | 
4 | CGACAUUAAACAUGAGGAUCACCCAUGUGACCCUAUUGUCCAAAGGAUAUCUUAUGAAUAGAGAAAGAGAAGGUUGUAUUCCCA | 241 | 196 |  |  | 
5 | CAACACGGAGAGAAGGAAGCUGAAACGGUGCACUUAGGAUAUCUUCCGCCAGAAAACAUGAGGAUCACCCAUGUUCAGUUAACG |  |  | 7.82 | 7.54 | 
6 | AACUUUCCCUAGAAGGUCGUGUUACAACAUGAGGAUCACCCAUGUCGCCCUAGGGCUGCUGCCGCGAAGGAUAUAGGUCCGGAG |  |  | 5.77 | 5.32 | 
7 | AUGCACAUCUAGGAUACCAGCACCCUUAUGUCACUAGUUAACAUGAGGAUCACCCAUGUUUGCCCUUGGCAGCCUCAUUGACCAU |  |  |  |  | apparent Kd [5]: 68.5 nM; apparent Kd [6]: 172 nM
8 | UUCACGGGCACGGCCGCCACUAACCAACAUGAGGAUCACCCAUGUGUAUUGGACGACCUCUUUGCUAGGACCGGGUGUAUGGUUC |  |  |  |  | apparent Kd [7]: 24.8 nM; apparent Kd [8]: 30.5 nM
9 | UUAGUAACCACAGGAUAUGCGGACGGGUGAAGGGCAGAAGGGUGGGAGUGCACAUGAGGAUCACCCAUGUAACACGCCAUAUUU |  |  | 17.7 | 8.65 | 
10 | GUGACUAGCGUAAGGAUAUUCACGAGCGGCGGCUUGAAGAAGGUACAUGAGGAUCACCCAUGUAGGGUAAUCAA | 41.6 | 44.3 |  |  | 
11 | UAGUACAUGAGGAUCACCCAUGUCGGAGGUCGAGGACCGGUACGGCCGCCACUCGGUCAUGCCCUACGAUACGACAGGAAUCUGU |  |  |  |  | apparent Kd [9]: 22.2 nM; apparent Kd [10]: 16.8 nM
12 | AUCUACGUGGGUGAUACCAGCUGGUUAGUACACAUGAGGAUCACCCAUGUGCAGGCAGGCAGCCCUUGGCAGCACCGCAGUGGCU |  |  |  |  | apparent Kd (designed as: ON switch for theophylline, no ligand): 120 nM; apparent Kd (ligand present: theophylline, designed as: ON switch for theophylline): 35 nM
13 | GUAACGGGAAGCAGUGGCUUGACAUGAGGAUCACCCAUGUACAGAAGGGACGAUUACGUAAUGCGUCAGGAUAUGUGCCGUAGA |  |  | 48 | 28.1 | 
14 | UCUCACAUGAGGAUCACCCAUGUUAAGGCCCGAGGACCGGUACGGCCGCCACUCGUUGGAAGCCGGUAACGUACGAAUCUUCCGU |  |  |  |  | apparent Kd [9]: 17.9 nM; apparent Kd [10]: 24 nM
15 | UACAAGUACUAGAAGGAUCGAACCGAAGGUGUGAUAGGAUAUAGAGACAUGAGGAUCACCCAUGUAGGAGUGCAGUCAUACAUU | 27.9 | 23.4 |  |  | 
16 | UGCCAACAUGAGGAUCACCCAUGUCAGGAUAUCCGGGAGCACUUCAGUAGAAUCCGCUGGAGAAGGGACAUAGG | 24.3 | 21.7 |  |  | 
17 | CAGGCAUGUAUAGGAUAUUGGGCUGGACGCGUUGUCGGUCGUUCCAACAUGAGGAUCACCCAUGUCAAGAAGGAUAUGCAUUCG |  |  | 38.8 | 27.3 | 
18 | AACAAAUGGGAAGGAUAUCGUUACAUGAGGAUCACCCAUGUCUACCUUGGGAGCGGUAGCUAUGUCGAGAAGGUCCAUGCGCGA |  |  | 394 | 84.1 | 
19 | GAGUACAGGGAGAAGGUGUAUUAAUACGCACGGCUGGUCACAUGAGGAUCACCCAUGUCGCAUAACAAGGAUAUCCGACUAAUC | 139 | 213 |  |  | 
20 | CGCAGGGCCCAGAAGGGCAUAAUGUUAGACUACAUGAGGAUCACCCAUGUGCCACGAGAGGUUGUGCAGGAUAUGGAUCUAUUG |  |  | 56.7 | 23.9 | 
21 | GUCGGAGUGGAGAAGGCGCCAACGUAAGCGCGGCGAGGAUAUCCCUACCCUACAUGAGGAUCACCCAUGUCGACGAGAGUAUCG |  |  | 11.3 | 7.99 | 
22 | GAGCUAUCAGGAUAUACAUGAGGAUCACCCAUGUUUUUUGGAAUCAAGAGGAAUCAAUGUAGAAGGGAUCUCGA | 21.8 | 28.2 |  |  | 
23 | UACCUUAACACGGCCGCCACUCUCUAAUAGGAUCAUGGUACCGCACAUGAGGAUCACCCAUGUUUGAGGACCGGGUGUUAUGAAG |  |  |  |  | apparent Kd [9]: 15.1 nM; apparent Kd [10]: 28.7 nM
24 | UUUAUACAUGAGGAUCACCCAUGUGAGGAUAUAAAGGCGGACACUGCUGUCGAUCGCUUUAGAAGGCACUGGAU | 15.8 | 20 |  |  | 

Row | Sequence | apparent Kd [1] [nM] | apparent Kd [2] [nM] | apparent Kd [3] [nM] | apparent Kd [4] [nM] | further results
25 | GUUGGAUUUGUGAGGAUAUGGCCGUGACAUUUGGACCAGAAGGCACAUGAGGAUCACCCAUGUAUUGAAGAACG | 23.3 | 53.4 |  |  | 
26 | CGCUACAUAGCGGCCGCCACUGUCAUGGCUACGAUAGGUCACUCGUACAUGAGGAUCACCCAUGUCAGGACCGGGCUAUCCUCGC |  |  |  |  | apparent Kd [7]: 92.9 nM; apparent Kd [8]: 203 nM
27 | AAACAGGAAGGAUAUACAUGAGGAUCACCCAUGUCAAAUAAAACAAAUAAGCAAGAAUGUAGAAGGACCAAAAU | 17.2 | 12.8 |  |  | 
28 | ACAUGAGGAUCACCCAUGUGUCUCCUUUCCAUUACGAUCUUUAGAAGGGUCCGCAAACACUCUGGACAGGAUAUAAAGUAUGGC | 13.4 | 12.2 |  |  | 
29 | ACAUGAGGAUCACCCAUGUCCUAAAAUGAGGCGAAUACGGCCAAGGAUAUUGGAACAACAGAAGUCAAGAAGGUGGCUAAAUUA |  |  | 56.7 | 28.3 | 
30 | CCGGGCGCUUAACAGGAUAUAGCAGUACAUACAUGAGGAUCACCCAUGUCUAUCUUGUAAUAAAGCUAGAAGGGUUCAUCCGAGGU |  |  | 14 | 9.84 | 
31 | GAGGCACGGUCGGCCGCCACUACAGCAGUGGUCCGCCAAGCGAGGUACAUGAGGAUCACCCAUGUUAGGACCGGGACCUGUUUUU |  |  |  |  | apparent Kd [7]: 24.6 nM; apparent Kd [8]: 73.7 nM
32 | CCUAGACAUGAGGAUCACCCAUGUUAUUGUCUUCAAGGAUAUCGAUGUCUCUCAUAGGCACGAGAAGGUGACUCCU |  |  | 85.2 | 67.1 | 
33 | GACCUCCUGCGAGCACAUGAGGAUCACCCAUGUAAGGACCUGAGAAGGCACCGUUAAGAUUGGAGUGAGGAUAUCAGGAUAUAG | 23.5 | 19.7 |  |  | 
34 | AGAACCAUAGUAGGAUAUGAGACGUUAUUGGUAACAGAAGGACUAGCUGUAACAUGAGGAUCACCCAUGUGGGCCGGACAGAGG |  |  | 14.1 | 11.5 | 
35 | CCACAGUAUAAAGGAUAUGCGGCCACGGCAACAGCAGAAGGUUAUGCCACUGUACAUGAGGAUCACCCAUGUCCAACUUUCCCU |  |  | 23.8 | 11.9 | 
36 | CCACCCGACAUGAGGAUCACCCAUGUAGAUGAUCCUGUACCAUAGGAUAUAGGCGUAAGAGAGAUCUAGAAGGAUGUACAACCC | 108 | 73.5 |  |  | 
37 | CCGAGCACAGGAUAUACAUGAGGAUCACCCAUGUAUACGAAUACGACACAUCCUGCGUGUAGAAGGGUGGCAAA | 6.47 | 6.22 |  |  | 
38 | GCUACCACCGCAGGAUAUAAUCGGACACUCGUAGCGUUGCGAACAUGAGGAUCACCCAUGUCUAUUUAGAAGGGCGCAUGGGAU |  |  | 78.8 | 42.6 | 
39 | CCGCACAUGAGGAUCACCCAUGUUCCCAGUCAACUAGGAGCCAAGGAUAUCGUUCGCGAGUGCACCGAGAAGGUGGCCCAUGAA |  |  | 193 | 72.6 | 
40 | AAAAGAGAAGGAUAUACAGGAAAAGAAAAGAUAUUUCAAUAACAUGAGGAUCACCCAUGUAGAAGGACUAAUAG | 11.8 | 9.74 |  |  | 
41 | UGCGAUGAACCUGAUACCAGAUGUAUUUGCUCCUCGGACAACAUGAGGAUCACCCAUGUCAUCCCUUGGCAGCAGGAGCGAAAGC |  |  |  |  | apparent Kd [5]: 11.9 nM; apparent Kd [6]: 44.1 nM
42 | UAGGUUCUAGUUUCUGCACAUGAGGAUCACCCAUGUUUAGUAAAGGAUAUCACGGUAAGUCGACGUGAGAAGGUUACGUUAGGG | 33.6 | 37 |  |  | 
43 | AAAAGGGCAGGAUAUACAUGAGGAUCACCCAUGUUAAAGCCAACAAGAAGUUCCACUGGUAGAAGGGCCAUAGA | 8.89 | 8.55 |  |  | 
44 | UGGCACAAGUUAGGAUAUAGCACUUCUGUAAAGCUAGAAGGAACGUUGCACAUGAGGAUCACCCAUGUCAGUAAUUGAUAUGUA | 10.1 | 12.6 |  |  | 
45 | UCCUAGCGACAGAAGGUAGGCAAGAGACGCCCUCAACGACAUGAGGAUCACCCAUGUGGGACCACUAAGGAUAUGUAUGCCGAC | 84.6 | 66.5 |  |  | 
46 | ACAUGAGGAUCACCCAUGUUUGGGCAAAGAUUGAUUGACACGAGAAGGGCCCGCGUACGUCGUAGGCAGGAUAUCGAGUACCGG | 32.2 | 31.1 |  |  | 
47 | AGACGGUUACAGGAUAUGACUACUGCUAGAGCAUCAGAAGGGUAUACAUGAGGAUCACCCAUGUCUUCACGGCG | 10.1 | 9.62 |  |  | 
